Measurements published in ChEMBL document CHEMBL4715770, “Inhibition of Low Molecular Weight Protein Tyrosine Phosphatase by an Induced-Fit Mechanism” (J Med Chem, 2016).
Active and inactive are the calls of the source. No cut-off for these calls is given here.

What was measured:
[1] = target: T1, Low molecular weight phosphotyrosine protein phosphatase (Homo sapiens, UniProt P24666); experiment: Inhibition of His-tagged LMW-PTP isoform A (unknown origin) expressed in Escherichia coli BL21 cells using para-nitrophenyl phosphate as substrate incubated for 5 to 10 mins by microplate reader based spectrophotometric analysis
T1 sequence (P24666 whole entry): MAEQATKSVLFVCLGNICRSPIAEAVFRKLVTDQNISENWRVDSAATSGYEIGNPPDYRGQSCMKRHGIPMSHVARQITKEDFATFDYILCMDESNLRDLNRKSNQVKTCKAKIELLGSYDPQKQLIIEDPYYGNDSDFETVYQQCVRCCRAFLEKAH

[2] = target: Low molecular weight phosphotyrosine protein phosphatase (Homo sapiens) (UniProt P24666); experiment: Inhibition of LMW-PTP isoform A in human HepG2 cells assessed as increase in insulin-induced Akt phosphorylation at 16 uM pretreated for 2 hrs followed by insulin stimulation and measured after 30 mins by Western blot analysis; format: cell-based
Method in brief: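 HepG2 cells in DMEM with 10% FBS at 37 °C and 5% CO2 were grown to 60-80% confluence and serum-starved overnight. They were given vehicle or compound for 2 h, then 50 nM insulin for 30 min. Lysates were run on 10% SDS-PAGE and immunoblotted for phospho-AKT and total AKT with ECL detection. Densitometric pAKT/AKT ratios were normalized to vehicle.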

[3] = target: T2, Dual specificity protein phosphatase 23 (Homo sapiens, UniProt Q9BVJ7); experiment: Inhibition of His-tagged VHZ (unknown origin) expressed in Escherichia coli BL21 cells using para-nitrophenyl phosphate as substrate incubated for 5 to 10 mins by microplate reader based spectrophotometric analysis
T2 sequence (Q9BVJ7 whole entry): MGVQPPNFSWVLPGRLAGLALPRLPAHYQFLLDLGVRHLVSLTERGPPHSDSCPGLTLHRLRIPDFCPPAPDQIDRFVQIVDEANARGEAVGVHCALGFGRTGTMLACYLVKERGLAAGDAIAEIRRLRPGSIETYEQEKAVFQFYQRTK

[4] = Inhibition of His-tagged PTP-H1 (unknown origin) expressed in Escherichia coli BL21 cells using para-nitrophenyl phosphate as substrate incubated for 5 to 10 mins by microplate reader based spectrophotometric analysis; design: species or system Homo sapiens
Method in brief: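 Enzyme at 5-20 nM was added to substrate plus a range of inhibitor concentrations and run 5-10 min at room temperature. Quenched with 5N NaOH and p-nitrophenol read at 405 nm (ε 18,000 M-1cm-1), with a no-enzyme background correction. IC50 from curve fitting.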

[5] = target: T1, Low molecular weight phosphotyrosine protein phosphatase; experiment: Competitive inhibition of LMW-PTP isoform B (unknown origin) using para-nitrophenyl phosphate as substrate by Lineweaver-Burk plot analysis
Method in brief: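 Recombinant His-tagged LMW-PTP from E. coli, Ni-NTA then Sephadex G75 purified. pNPP hydrolysis in 50 mM 3,3-dimethylglutarate buffer, pH 7.0, 25 °C. Reaction started by adding enzyme to mixes of varied pNPP and varied inhibitor concentrations, run 5-10 min, quenched with 5N NaOH. p-Nitrophenol read at 405 nm, blank without enzyme subtracted. Ki from enzyme-kinetics fitting.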

[6] = target: T3, RNA polymerase II subunit A C-terminal domain phosphatase SSU72 (Homo sapiens, UniProt Q9NP77); experiment: Inhibition of His-tagged SSu72 (unknown origin) expressed in Escherichia coli BL21 cells using para-nitrophenyl phosphate as substrate incubated for 5 to 10 mins by microplate reader based spectrophotometric analysis
T3 sequence (Q9NP77 whole entry): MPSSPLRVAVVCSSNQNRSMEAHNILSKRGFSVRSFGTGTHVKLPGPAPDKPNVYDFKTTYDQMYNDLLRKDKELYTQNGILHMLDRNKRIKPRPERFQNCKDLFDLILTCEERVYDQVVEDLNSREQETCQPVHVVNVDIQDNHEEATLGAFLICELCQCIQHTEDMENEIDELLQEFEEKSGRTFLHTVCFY

[7] = target: T1, Low molecular weight phosphotyrosine protein phosphatase; experiment: Competitive inhibition of His-tagged LMW-PTP isoform A (unknown origin) expressed in Escherichia coli BL21 cells using para-nitrophenyl phosphate as substrate by Lineweaver-Burk plot analysis
Method in brief: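 Recombinant enzyme Ni-NTA purified (Tris pH 7.8, 500 mM NaCl, 250 mM imidazole elution), then Sephadex G75. pNPP hydrolysis in 50 mM 3,3-dimethylglutarate, pH 7.0, 25 °C. Enzyme added last to mixes of varied pNPP and inhibitor concentrations, 5-10 min, NaOH quench. p-nitrophenol read at 405 nm (ε 18,000 M-1cm-1), no-enzyme blank subtracted. Ki fitted by enzyme-kinetics regression.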

[8] = target: Tyrosine-protein phosphatase non-receptor type 13 (Homo sapiens, UniProt Q12923); experiment: Inhibition of His-tagged FAP1 (unknown origin) expressed in Escherichia coli BL21 cells using para-nitrophenyl phosphate as substrate incubated for 5 to 10 mins by microplate reader based spectrophotometric analysis
Chain of Tyrosine-protein phosphatase non-receptor type 13 (Q12923 whole entry): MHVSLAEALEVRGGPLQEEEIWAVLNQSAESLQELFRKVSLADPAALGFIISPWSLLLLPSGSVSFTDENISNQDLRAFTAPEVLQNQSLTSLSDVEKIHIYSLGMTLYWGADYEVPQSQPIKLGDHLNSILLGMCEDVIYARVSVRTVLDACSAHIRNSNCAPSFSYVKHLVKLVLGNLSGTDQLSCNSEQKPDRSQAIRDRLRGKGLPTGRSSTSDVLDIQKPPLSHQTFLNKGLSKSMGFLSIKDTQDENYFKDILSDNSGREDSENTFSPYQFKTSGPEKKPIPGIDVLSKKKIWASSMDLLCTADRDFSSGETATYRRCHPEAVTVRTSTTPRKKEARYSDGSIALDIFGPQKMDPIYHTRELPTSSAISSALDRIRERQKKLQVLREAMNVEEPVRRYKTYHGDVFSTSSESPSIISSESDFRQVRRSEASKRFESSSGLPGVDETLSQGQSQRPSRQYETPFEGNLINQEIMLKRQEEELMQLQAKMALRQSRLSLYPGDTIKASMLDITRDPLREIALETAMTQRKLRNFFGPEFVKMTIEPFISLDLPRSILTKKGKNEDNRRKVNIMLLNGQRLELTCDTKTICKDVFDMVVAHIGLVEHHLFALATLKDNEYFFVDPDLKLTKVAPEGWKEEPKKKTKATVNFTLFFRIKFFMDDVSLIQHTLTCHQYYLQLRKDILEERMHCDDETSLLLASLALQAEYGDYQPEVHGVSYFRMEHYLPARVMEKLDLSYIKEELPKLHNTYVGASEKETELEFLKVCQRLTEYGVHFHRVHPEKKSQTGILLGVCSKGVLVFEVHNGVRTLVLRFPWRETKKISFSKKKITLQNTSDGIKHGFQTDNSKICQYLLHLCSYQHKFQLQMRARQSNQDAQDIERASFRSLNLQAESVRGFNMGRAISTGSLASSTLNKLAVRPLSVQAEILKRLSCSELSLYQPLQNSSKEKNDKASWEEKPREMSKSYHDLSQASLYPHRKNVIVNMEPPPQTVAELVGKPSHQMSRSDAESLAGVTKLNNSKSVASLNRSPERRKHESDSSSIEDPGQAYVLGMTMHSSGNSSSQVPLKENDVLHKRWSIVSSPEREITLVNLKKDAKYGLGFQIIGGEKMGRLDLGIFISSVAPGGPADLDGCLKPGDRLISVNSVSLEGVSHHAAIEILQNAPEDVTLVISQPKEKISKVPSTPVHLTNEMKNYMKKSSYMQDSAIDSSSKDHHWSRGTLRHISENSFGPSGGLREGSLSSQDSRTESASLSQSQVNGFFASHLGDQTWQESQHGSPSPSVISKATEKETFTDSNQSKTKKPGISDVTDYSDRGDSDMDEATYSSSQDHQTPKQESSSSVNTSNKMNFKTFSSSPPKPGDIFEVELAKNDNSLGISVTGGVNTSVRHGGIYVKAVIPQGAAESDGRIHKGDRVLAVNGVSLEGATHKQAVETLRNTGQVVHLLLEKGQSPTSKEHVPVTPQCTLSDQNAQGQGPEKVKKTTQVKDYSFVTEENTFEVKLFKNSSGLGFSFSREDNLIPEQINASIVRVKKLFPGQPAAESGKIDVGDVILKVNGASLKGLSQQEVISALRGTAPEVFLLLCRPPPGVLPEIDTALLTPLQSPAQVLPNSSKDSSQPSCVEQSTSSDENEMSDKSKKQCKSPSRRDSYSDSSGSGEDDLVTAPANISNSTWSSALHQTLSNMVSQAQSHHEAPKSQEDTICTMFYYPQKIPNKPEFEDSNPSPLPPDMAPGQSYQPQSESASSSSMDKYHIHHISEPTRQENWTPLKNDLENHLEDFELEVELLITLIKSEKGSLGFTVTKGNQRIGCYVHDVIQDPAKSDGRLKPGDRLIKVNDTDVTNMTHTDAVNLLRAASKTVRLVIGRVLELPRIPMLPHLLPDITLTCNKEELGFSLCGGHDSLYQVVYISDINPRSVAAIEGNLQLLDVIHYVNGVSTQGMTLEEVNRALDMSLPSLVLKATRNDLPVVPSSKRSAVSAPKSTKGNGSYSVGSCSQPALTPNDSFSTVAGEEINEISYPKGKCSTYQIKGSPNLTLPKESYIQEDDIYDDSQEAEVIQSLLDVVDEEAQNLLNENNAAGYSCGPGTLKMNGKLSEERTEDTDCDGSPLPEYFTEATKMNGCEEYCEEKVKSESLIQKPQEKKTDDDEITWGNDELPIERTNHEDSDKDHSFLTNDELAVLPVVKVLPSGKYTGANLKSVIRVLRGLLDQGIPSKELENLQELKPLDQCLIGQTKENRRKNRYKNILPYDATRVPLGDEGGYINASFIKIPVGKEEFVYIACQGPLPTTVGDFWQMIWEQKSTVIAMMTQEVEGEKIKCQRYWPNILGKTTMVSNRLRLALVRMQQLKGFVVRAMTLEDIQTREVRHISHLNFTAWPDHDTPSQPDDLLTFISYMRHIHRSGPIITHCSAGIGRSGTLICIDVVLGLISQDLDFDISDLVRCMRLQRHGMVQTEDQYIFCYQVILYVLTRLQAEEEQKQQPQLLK

Row | Compound | IC50 [1] | other results
1 | O=C(Nc1nccs1)C(c1ccccc1)S(=O)(=O)O (stereo unspecified) | 72 µM | 
2 | O=C(Nc1ccccc1)C(c1ccccc1)S(=O)(=O)O (stereo unspecified) | > 100 µM | 
3 | N#Cc1cccc(C(C(=O)Nc2nc3ccccc3s2)S(=O)(=O)O)c1 (stereo unspecified) | > 200 µM | 
4 | O=C(Cc1ccccc1)Nc1nc2ccc([N+](=O)[O-])cc2s1 | > 100 µM | inhibition [2]: inactive
5 | O=C(Nc1cnc2ccccc2c1)C(c1ccccc1)S(=O)(=O)O (stereo unspecified) |  | IC50 [3]: > 200 µM; IC50 [4]: > 200 µM
6 | O=C(Nc1nc2ccccc2s1)C(c1ccccc1)S(=O)(=O)O (stereo unspecified) |  | Ki [5]: 1.7 µM; IC50 [6]: 69.9 µM; Ki [7]: 3.2 µM; IC50 [4]: > 200 µM
7 | CCOC(=O)c1ccc2nc(NC(=O)C(c3ccccc3)S(=O)(=O)O)sc2c1 (stereo unspecified) | 3.1 µM | 
8 | O=C(Nc1nc2ccccc2s1)C(c1cccc(C(F)(F)F)c1)S(=O)(=O)O (stereo unspecified) | > 200 µM | 
9 | O=C(Nc1nc2ccccc2s1)C(c1cccc([N+](=O)[O-])c1)S(=O)(=O)O (stereo unspecified) | > 200 µM | 
10 | O=C(Nc1ccc2nc(C(F)(F)F)[nH]c2c1)C(c1ccccc1)S(=O)(=O)O (stereo unspecified) |  | IC50 [8]: > 200 µM; IC50 [4]: > 200 µM
11 | O=C(Nc1nc2ccccc2s1)C(c1ccc(Br)cc1)S(=O)(=O)O (stereo unspecified) | 106 µM | 
12 | O=C(Nc1ccc(N2CCOCC2)cc1)C(c1ccccc1)S(=O)(=O)O (stereo unspecified) |  | IC50 [3]: > 200 µM; IC50 [4]: > 200 µM
13 | CCCNC(=O)C(c1ccccc1)S(=O)(=O)O (stereo unspecified) | > 200 µM | 
14 | Cc1ccc(C(C(=O)Nc2nc3ccccc3s2)S(=O)(=O)O)cc1 (stereo unspecified) | 91.4 µM | 
15 | O=C(Nc1nc2ccccc2s1)C(c1cccc(F)c1)S(=O)(=O)O (stereo unspecified) | 50 µM | 

Further lines, with some results ahead:

Row | IC50 [1] | Compound | other results
16 | > 200 µM | Cc1cccc(C(C(=O)Nc2nc3ccccc3s2)S(=O)(=O)O)c1 (stereo unspecified) | 
17 | > 200 µM | O=C(Nc1nc2ccccc2s1)C(c1ccccc1F)S(=O)(=O)O (stereo unspecified) | 
18 | > 200 µM | Cc1ccccc1C(C(=O)Nc1nc2ccccc2s1)S(=O)(=O)O (stereo unspecified) | 
19 | > 200 µM | O=C(Nc1nc2ccccc2s1)C(c1ccccc1Cl)S(=O)(=O)O (stereo unspecified) | 
